Results as given in publication PMC8892090 (Bioactive Materials, 2021).
Values belong to the substance of their own block, whether it stands above or below them.

How the values were obtained:
[1] = Circular dichroism spectroscopy; assay type: physicochemical; settings: 10 μM, deionized water, room temperature (Fig. 2c)
Method in brief: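 Samples at 10 μM were scanned on a CD spectrometer at room temperature. Scan speed was 1200 nm min⁻¹ at 1 nm resolution, and the solution background was subtracted to correct spectra. Three independent repeats.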

HepG2 cells = assay: Cytotoxicity assay; assay type: cell-based; settings: 24 h, series of concentrations, DMSO less than 1%, mean ± SD n = 3 (Fig. S16)
Method in brief: (§1)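 Cells were seeded at 5 × 10³ per well in 96-well plates and allowed to adhere overnight. Test compound was serially diluted from a concentrated DMSO stock, keeping final DMSO below 1%, and incubated 24 h. Viability (%) = (As − Ab)/(Ac − Ab) × 100, using sample, blank and control wells. Three independent repeats.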

786-O cells [2] = assay: Cytotoxicity assay; assay type: cell-based; settings: 24 h, series of concentrations, DMSO less than 1% (Fig. 3j)
Method in brief: as §1

786-O cells [3] = assay: In vitro photostability under NIR laser irradiation; assay type: cell-based; settings: for photobleaching of Cy: 20 μM, co-incubated with 786-O cells 4 h at 37 °C, NIR laser irradiation for 40 min (up to 3.60 kJ/cm^2), IVIS
Method in brief: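 786-O cells were seeded at 5 × 10³ per well and allowed to adhere overnight. They were incubated with test compound (20 μM) for 4 h at 37 °C to allow self-assembly. Cells were then irradiated with a near-infrared laser, with fluorescence recorded at 0–40 min in 5 min steps. Three independent repeats.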

[4] = system: 786-O (Renal Cell Carcinoma, RCC) xenograft mice; assay: In vivo fluorescence imaging and biodistribution, 786-O xenograft
Method in brief: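 Mice received 5 × 10⁶ 786-O cells in PBS subcutaneously in the right hind. At tumour volumes of about 200 mm³, test compound (200 μM, 200 μL) was given intravenously. Whole-body NIR fluorescence was imaged on a Maestro IVIS at 1, 2, 4, 8, 12, 24, 48 and 72 h. Tumour, heart, liver, spleen, lung and kidney were imaged ex vivo at 24 h, and tumour tissue was examined by Bio-TEM. n = 3.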

healthy mice = assay type: in vivo; settings: 200 μL, n = 4
786-O cells [5] = assay: Cellular imaging; assay type: cell-based; settings: 20 μM, 15 min, 37 °C (Fig. 3e, S14)
Method in brief: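 Integrin αvβ3-overexpressing 786-O cells were seeded at 2 × 10⁵ cells on confocal dishes and allowed to adhere overnight. They were then exposed to test compound at 20 μM for 15 min. For time-dependent monitoring, cells were washed with PBS and the medium replaced. Imaging used a 40× objective, with fluorescence intensity quantified from images. Three independent repeats.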

MMP-2 = molecular target: T1, MMP-2 (Homo sapiens, UniProt P08253); assay: MMP-2 enzyme responsiveness; assay type: biochemical; settings: incubated with MMP-2, new peaks for SSGGPLG and R-M1 (Fig. S7)
T1 sequence (P08253 110-660): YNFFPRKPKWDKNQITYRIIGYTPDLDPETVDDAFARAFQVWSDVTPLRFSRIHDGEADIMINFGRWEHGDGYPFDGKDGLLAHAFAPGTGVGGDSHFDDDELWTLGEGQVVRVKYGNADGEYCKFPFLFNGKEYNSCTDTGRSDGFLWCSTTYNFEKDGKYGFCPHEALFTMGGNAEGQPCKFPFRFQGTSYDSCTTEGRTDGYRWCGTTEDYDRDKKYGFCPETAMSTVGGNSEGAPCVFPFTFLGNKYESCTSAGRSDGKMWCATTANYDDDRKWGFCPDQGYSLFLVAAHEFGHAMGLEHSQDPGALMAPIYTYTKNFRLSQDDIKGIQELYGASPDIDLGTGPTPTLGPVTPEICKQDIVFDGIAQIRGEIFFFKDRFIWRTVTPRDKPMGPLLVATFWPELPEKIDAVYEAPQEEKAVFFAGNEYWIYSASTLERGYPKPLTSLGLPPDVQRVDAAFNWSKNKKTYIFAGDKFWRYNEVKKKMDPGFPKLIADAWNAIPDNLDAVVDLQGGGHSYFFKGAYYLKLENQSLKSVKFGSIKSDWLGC

[6] = Critical aggregation concentration with fluorescence probe ANS; assay type: physicochemical; settings: fluorescence probe ANS (Fig. S8)
[7] = ThT and ANS fluorescent probe assay of β-sheet formation; assay type: physicochemical; settings: compared with M1 and M2 group (Fig. S10)
[8] = Transmission electron microscopy of self-assembled nanofibers; assay type: physicochemical; settings: 50 μM in acetonitrile: H2O = 2:3 mixed solution for 1 week (Fig. 2e, S11)
Method in brief: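 Samples were dissolved in acetonitrile:H₂O 2:3 and stored 7 d to self-assemble fully. Then 10 μL was placed on carbon-coated copper grids and the excess blotted with filter paper after 5 min before TEM. Three independent repeats.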

[9] = 200 μM, 1 d, 7 d and 14 d post-injection

Substance: SSGGPGLGYLKLVFFGC(Cy)GRGD [M2]
secondary structure by CD spectrum [1]: random coiled secondary structure
impact on cell viability of HepG2 (HepG2 cells): no impact
impact on cell viability of 786-O (786-O cells [2]): no impact
photobleaching of Cy (786-O cells [3]): 81%
course of fluorescence at the tumor site ([4]; 786-O xenograft, intravenous, 200 μM, 200 μL, imaged 1-72 h, n = 3): quickly decreased after 4 h and nearly vanished at 72 h

HPLC peak of intact M1 after incubation with MMP-2 (MMP-2): vanished
Substance: SSGGPLGYLGKLVFFGC(Cy)GRGD [M1]
secondary structure by CD spectrum [1]: random coiled secondary structure
impact on cell viability of HepG2 (HepG2 cells): no impact
liver function index (ALT, AST, ALP, TP, ALB, GLOB) versus PBS (healthy mice; [9]): no noticeable difference
renal function indicators (BUN, CRE) versus PBS (healthy mice; [9]): no noticeable difference
histology (H&E) of major organs versus PBS (healthy mice; intravenous 200 μM, 1 d post-injection): no histological differences
cellular distribution by confocal imaging (786-O cells [5]): distributed on the membrane of 786-O cells
impact on cell viability of 786-O (786-O cells [2]): no impact
photobleaching of Cy (786-O cells [3]): 55%
decrease of photodegradation rate of Cy versus M2 (786-O cells [3]; same as photobleaching test, M1 against M2): 26%
nanofibrous structures on tumor cells (Bio-TEM) ([4]; after administration of M1 200 μM, 200 μL (Fig. 4e)): clearly observed
fluorescence at the tumor site within 1 h, M1 versus M2 ([4]; intravenous, 200 μM, 200 μL, n = 3): approximately identical fluorescence

Substance: YLGKLVFFGC(Cy)GRGD [R-M1]
secondary structure by CD spectrum [1]: β-sheet structure
critical aggregation concentration (CAC) to form nanofibers [6]: 4.4 µM
fluorescence intensity of ThT and ANS probes (β-sheet formation) [7]: obviously increased
diameter of self-assembled nanofibers (TEM) [8]: 13.4 ± 3.1 nm
